From ChEMBL document CHEMBL1817570, “Unsymmetrical cyclotriazadisulfonamide (CADA) compounds as human CD4 receptor down-modulating agents” (J Med Chem, 2011) come the findings set out here.

Structures can show the parent of a compound that is named as a salt. Where only a bound is given, the exact number is not on record here.

The test relates to CHO. Description: Downmodulation of human CD4 expressed in CHO cells transfected with CD4-YFP construct assessed as decrease in fluorescence intensity after 24 hrs by flow cytometry analysis. It counts as functional, cell-based. The note with it: Cricetulus griseus. The method in brief: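 CHO cells stably expressing human CD4 fused at its C-terminus to YFP, exposed to a range of concentrations for 24 h at 37 °C. Cells were washed, fixed in 1% formaldehyde and analysed at once by flow cytometry with 488 nm excitation, reading YFP in FL-1. YFP median fluorescence intensity was expressed as % of untreated control after subtracting the background of nontransfected cells. IC50 is the 50% CD4 down-modulation point, reported as mean ± SD of three independent experiments (two for some).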

In the case of `C=C1CN(S(=O)(=O)c2ccc(C)cc2)CCCN(CC2CCCCC2)CCCN(S(=O)(=O)c2cccc3ccccc23)C1`, the IC50 runs as follows: (read-out: IC50) 940 nM; (read-out: pIC50 (converted)) 933 nM.

For `C=C1CN(S(=O)(=O)c2ccc(C)cc2)CCCN(CC2CCCCC2)CCCN(S(=O)(=O)c2ccccc2[N+](=O)[O-])C1`, the IC50 reads like this: (read-out: IC50) 220 nM; (read-out: pIC50 (converted)) 224 nM.

Take `C=C1CN(S(=O)(=O)c2ccc(C)cc2)CCCN(Cc2ccccc2)CCCN(S(=O)(=O)c2cccc3c(N(C)C)cccc23)C1`: the IC50 runs as follows: (read-out: IC50) 5900 nM; (read-out: pIC50 (converted)) 5890 nM.

As for `C=C1CNCCCN(CC2CCCCC2)CCCN(S(=O)(=O)c2ccc(C)cc2)C1`, the IC50 was 19000 nM (read-out: IC50) and 18600 nM (read-out: pIC50 (converted)).

Consider `C=C1CN(S(=O)(=O)c2ccc(C)cc2)CCCN(Cc2ccccc2)CCCN(S(=O)(=O)c2ccc(OC)cc2)C1`, for which the IC50 runs as follows: (read-out: IC50) 300 nM; (read-out: pIC50 (converted)) 295 nM.

In the case of `C=C1CN(S(=O)(=O)c2ccc(C)cc2)CCCN(CC2CCCCC2)CCCN(S(=O)(=O)c2ccc(Cl)cc2)C1`, the IC50 was 360 nM (read-out: IC50) and 363 nM (read-out: pIC50 (converted)).

Consider `C=C1CN(S(=O)(=O)c2ccc(C)cc2)CCCN(CC2CCCCC2)CCCN(S(=O)(=O)c2ccc(C(C)(C)C)cc2)C1`, for which the IC50 is 780 nM (read-out: IC50) and 776 nM (read-out: pIC50 (converted)).

As for `C=C1CN(S(=O)(=O)c2ccc(C)cc2)CCCN(CC2CCCCC2)CCCN(S(=O)(=O)c2cccc3cnccc23)C1`, the IC50 is, setting by setting: (read-out: IC50) over 25000 nM; (read-out: pIC50 (converted)) 22900 nM.

With `C=C1CN(S(=O)(=O)c2ccc(C)cc2)CCCN(CC2CCCCC2)CCCN(S(=O)(=O)c2ccc([N+](=O)[O-])cc2)C1`, the IC50 by setting is: (read-out: IC50) 760 nM; (read-out: pIC50 (converted)) 759 nM.

On to `C=C1CN(S(=O)(=O)c2ccc(C)cc2)CCCN(CC2CCCCC2)CCCN(S(=O)(=O)c2ccc(OC)cc2)C1`, for which the IC50 is, setting by setting: (read-out: IC50) 46 nM; (read-out: pIC50 (converted)) 45.7 nM.

With `C=C1CN(S(=O)(=O)c2ccc(C)cc2)CCCN(CC2CCCCC2)CCCN(S(=O)(=O)c2ccc3ccccc3c2)C1`, the IC50 by setting is: (read-out: IC50) 180 nM; (read-out: pIC50 (converted)) 178 nM.

`C=C1CN(S(=O)(=O)c2ccc(C)cc2)CCCN(CC2CCCCC2)CCCN(S(=O)(=O)c2ccc(C)cc2)C1`: the IC50 runs as follows: (read-out: IC50) 190 nM; (read-out: pIC50 (converted)) 186 nM.

As for `C=C1CN(S(=O)(=O)c2ccc(C)cc2)CCCN(CC2CCCCC2)CCCN(S(=O)(=O)c2cccc3c(N(C)C)cccc23)C1`, the IC50 (read-out: IC50) was found to be 1060 nM and the IC50 (read-out: pIC50 (converted)) was 1070 nM.

As to `C=C1CN(S(=O)(=O)c2ccc(OC)cc2)CCCN(CC2CCCCC2)CCCN(S(=O)(=O)c2ccc(OC)cc2)C1`, the IC50 by setting is: (read-out: IC50) 130 nM; (read-out: pIC50 (converted)) 135 nM.

For the molecule `C=C1CN(S(=O)(=O)c2ccc(C)cc2)CCCN(Cc2ccccc2)CCCN(S(=O)(=O)c2ccc(C)cc2)C1` [CYCLOTRIAZADISULFONAMIDE HYDROCHLORIDE], the IC50 is 560 nM (read-out: IC50) and 562 nM (read-out: pIC50 (converted)).

Take `C=C1CN(S(=O)(=O)c2ccc(OC)cc2)CCCN(CC2CCCCC2)CCCN(S(=O)(=O)c2cccc3c(N(C)C)cccc23)C1`: the IC50 runs as follows: (read-out: IC50) 730 nM; (read-out: pIC50 (converted)) 724 nM.

In the case of `C=C1CN(S(=O)(=O)c2ccc(OC)cc2)CCCN(Cc2ccccc2)CCCN(S(=O)(=O)c2ccc(OC)cc2)C1`, the IC50 is, setting by setting: (read-out: IC50) 230 nM; (read-out: pIC50 (converted)) 229 nM.

Turning to `C=C1CN(S(=O)(=O)c2ccccc2)CCCN(CC2CCCCC2)CCCN(S(=O)(=O)c2ccc(C)cc2)C1`, the IC50 by setting is: (read-out: IC50) 430 nM; (read-out: pIC50 (converted)) 437 nM.
